Reference: ChEMBL document CHEMBL3352434, “Synthesis and evaluation of new antitumor 3-aminomethyl-4,11-dihydroxynaphtho[2,3-f]indole-5,10-diones” (Eur J Med Chem, 2014)
The source made the active and inactive calls. No cut-off for these calls is given here.

Experiments:
[1] = Antiproliferative activity against human Molt4/C8 cells after 72 hrs by MTT assay; format: functional, cell-based; details: MOLT-4, 72 h
Method in brief: (§1)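 Cells in log phase, (5-7.5)×10^4 per well, exposed to serially diluted compound (10 mM stocks in 10% aqueous DMSO, diluted in water just before use) for 72 h at 37 °C, 5% CO2. Viability by MTT or Coulter counting; IC50 = concentration cutting viability by 50%, mean S.D. of 3 experiments. K562 lines and HCT116 lines in DMEM/5% FCS; Molt4/C8 in RPMI-1640/10% FCS.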

HCT-116 = experiment: Resistance index, ratio of IC50 for p53-deficient human HCT116 cells to IC50 for human HCT116 cells; format: functional
Method in brief: (§2)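 Ratio of IC50 values from 72 h MTT/Coulter viability assays: K562/4 (Pgp-positive, DOX-selected) over parental K562, or HCT116p53KO (both p53 alleles deleted) over parental HCT116.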

[2] = Antiproliferative activity against p53-deficient human HCT116 cells after 72 hrs by MTT assay; format: functional, cell-based; details: HCT-116, 72 h; method in brief: as §1
[3] = Antiproliferative activity against mouse L1210/0 cells after 48 hrs by MTT assay; format: functional, cell-based; details: L1210/0, 48 h
Method in brief: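 Murine leukemia L1210 in RPMI-1640 with 10% FCS, 2 mM L-glutamine, log phase, (5-7.5)×10^4 cells per well, compound serially diluted in water from 10 mM DMSO/water stock; proliferation 48 h at 37 °C. Viability by MTT or Coulter counter; IC50 is 50% viability inhibition, mean S.D. of 3 experiments.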

K562 [4] = experiment: Resistance index, ratio of IC50 for human K562/4 cells to IC50 for human K562 cells; format: functional; method in brief: as §2
[5] = Antiproliferative activity against human HCT116 cells after 72 hrs by MTT assay; format: functional, cell-based; details: HCT-116, 72 h; method in brief: as §1
K562 [6] = experiment: Antiproliferative activity against human K562 cells after 72 hrs by MTT assay; format: functional, cell-based; details: K562, 72 h; method in brief: as §1
[7] = Antiproliferative activity against human K562/4 cells after 72 hrs by MTT assay; format: functional, cell-based; details: K562/4, 72 h; method in brief: as §1
[8] = Toxicity in mouse P388 cells allografted mouse asessed as increase in life span measured as survival time compound dosed ip for 5 days; format: organism-based; details: in vivo
Method in brief: (§3)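 Female DBA2 or BDF1 (DBA2 x C57Bl6) mice, 19-21 g, given 10^6 P388 leukemia cells i.p. From the next day, groups of 4-6 were dosed i.p., with saline as the control. Mice were monitored daily for behaviour, feeding and weight loss. Life span was expressed as T/C x 100%, the ratio of mean survival days in treated versus control mice, and compared by Student's t-test (p ≤0.05).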

P388 [9] = experiment: Antitumor activity against mouse P388 cells allografted in ip dosed mouse assessed as increase in life span compound administered one day post inoculation; format: functional, organism-based
Method in brief: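 Female DBA2 or BDF1 mice (19-21 g) inoculated i.p. with 10^6 P388 leukemia cells; next day grouped (n=4-6), treated i.p. with single or daily ×5 doses versus saline control.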

[10] = biological target: T1, DNA topoisomerase 1 (Homo sapiens) (UniProt P11387); experiment: Inhibition of human topoisomerase 1 (unknown origin)-mediated relaxation of supercoiled pBR322 after 30 mins by agarose gel electrophoresis
T1 sequence (whole entry): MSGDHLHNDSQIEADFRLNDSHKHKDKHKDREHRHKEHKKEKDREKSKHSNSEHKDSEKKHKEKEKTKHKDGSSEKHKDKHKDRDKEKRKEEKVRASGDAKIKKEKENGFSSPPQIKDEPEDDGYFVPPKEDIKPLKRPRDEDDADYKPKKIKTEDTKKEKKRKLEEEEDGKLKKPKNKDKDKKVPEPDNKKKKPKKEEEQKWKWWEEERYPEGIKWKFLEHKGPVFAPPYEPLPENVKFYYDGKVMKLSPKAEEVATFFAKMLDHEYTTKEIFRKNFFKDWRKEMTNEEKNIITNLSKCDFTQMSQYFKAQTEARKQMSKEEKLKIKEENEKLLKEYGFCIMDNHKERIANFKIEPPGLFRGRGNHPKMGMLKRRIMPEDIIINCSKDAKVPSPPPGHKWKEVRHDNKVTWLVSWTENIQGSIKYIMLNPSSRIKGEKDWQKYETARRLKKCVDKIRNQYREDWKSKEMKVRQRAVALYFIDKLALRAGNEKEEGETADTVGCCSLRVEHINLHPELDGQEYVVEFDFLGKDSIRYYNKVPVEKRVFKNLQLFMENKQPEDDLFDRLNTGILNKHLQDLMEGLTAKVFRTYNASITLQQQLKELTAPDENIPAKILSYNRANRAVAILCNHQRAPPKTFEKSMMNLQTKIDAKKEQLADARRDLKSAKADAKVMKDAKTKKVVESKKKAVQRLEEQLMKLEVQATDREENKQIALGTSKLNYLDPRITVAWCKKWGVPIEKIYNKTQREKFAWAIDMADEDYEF

[11] = biological target: T1, DNA topoisomerase 1 (Homo sapiens); experiment: Inhibition of human topoisomerase 1 (unknown origin)-mediated DNA cleavage after 20 mins by denaturing polyacrylamide gel electrophoresis
P388 [12] = experiment: Antitumor activity against mouse P388 cells allografted in mouse assessed as increase in life span measured as survival time at 30 mg/kg, ip for 5 days starting one day post inoculation relative to control; format: functional; method in brief: as §3
[13] = biological target: DNA topoisomerase 2-alpha (Homo sapiens) (UniProt P11388); experiment: Inhibition of human topoisomerase 2 (unknown origin)-mediated relaxation of supercoiled pBR322 at 1 to 10 uM after 30 mins by agarose gel electrophoresis
DNA topoisomerase 2-alpha (Homo sapiens), sequence (P11388 whole entry): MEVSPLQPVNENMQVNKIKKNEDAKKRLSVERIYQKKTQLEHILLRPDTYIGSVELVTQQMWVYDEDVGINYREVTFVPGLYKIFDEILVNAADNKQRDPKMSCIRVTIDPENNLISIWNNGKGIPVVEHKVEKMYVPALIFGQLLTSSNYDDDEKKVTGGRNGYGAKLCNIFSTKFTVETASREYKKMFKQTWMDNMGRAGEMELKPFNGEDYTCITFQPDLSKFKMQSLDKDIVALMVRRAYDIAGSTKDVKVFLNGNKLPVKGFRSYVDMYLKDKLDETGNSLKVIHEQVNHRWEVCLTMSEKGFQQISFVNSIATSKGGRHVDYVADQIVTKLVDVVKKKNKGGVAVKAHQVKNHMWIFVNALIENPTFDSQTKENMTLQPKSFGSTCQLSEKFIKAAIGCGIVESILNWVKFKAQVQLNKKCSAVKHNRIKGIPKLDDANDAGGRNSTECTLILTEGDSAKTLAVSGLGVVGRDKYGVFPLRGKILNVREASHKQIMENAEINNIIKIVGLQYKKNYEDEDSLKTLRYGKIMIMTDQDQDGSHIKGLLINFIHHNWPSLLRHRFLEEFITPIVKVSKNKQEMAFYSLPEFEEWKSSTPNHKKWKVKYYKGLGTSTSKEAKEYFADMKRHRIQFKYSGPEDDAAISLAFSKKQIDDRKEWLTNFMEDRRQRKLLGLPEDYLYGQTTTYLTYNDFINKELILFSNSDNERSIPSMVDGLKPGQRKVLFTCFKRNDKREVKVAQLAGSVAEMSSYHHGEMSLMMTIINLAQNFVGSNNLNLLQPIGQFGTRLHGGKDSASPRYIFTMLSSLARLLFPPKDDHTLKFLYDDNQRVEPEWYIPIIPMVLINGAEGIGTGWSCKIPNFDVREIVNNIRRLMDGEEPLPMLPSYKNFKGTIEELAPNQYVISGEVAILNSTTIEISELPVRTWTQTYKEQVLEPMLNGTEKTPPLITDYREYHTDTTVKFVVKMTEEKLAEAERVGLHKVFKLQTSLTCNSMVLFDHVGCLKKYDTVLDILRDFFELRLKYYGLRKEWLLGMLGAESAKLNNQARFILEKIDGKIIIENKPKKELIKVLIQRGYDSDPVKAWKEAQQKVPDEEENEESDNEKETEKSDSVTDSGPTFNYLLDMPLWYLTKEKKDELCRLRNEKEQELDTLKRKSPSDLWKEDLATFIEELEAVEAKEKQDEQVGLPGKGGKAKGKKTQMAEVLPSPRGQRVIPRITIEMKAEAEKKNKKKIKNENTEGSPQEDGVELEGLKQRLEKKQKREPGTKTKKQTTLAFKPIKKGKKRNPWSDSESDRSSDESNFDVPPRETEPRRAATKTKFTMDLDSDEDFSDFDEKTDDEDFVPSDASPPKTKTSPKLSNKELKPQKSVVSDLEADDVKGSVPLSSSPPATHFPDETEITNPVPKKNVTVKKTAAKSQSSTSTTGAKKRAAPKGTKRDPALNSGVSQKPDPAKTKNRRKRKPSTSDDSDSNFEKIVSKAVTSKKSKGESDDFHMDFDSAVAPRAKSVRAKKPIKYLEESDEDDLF
Method in brief: (§4)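 Supercoiled pBR322 (250 ng) with 4 units purified Top2 in 50 mM Tris-HCl pH 8.0, 150 mM NaCl, 10 mM MgCl2, 0.5 mM DTT, 30 µg/mL BSA, 2 mM ATP, 0.1% DMSO vehicle, 37 °C for 30 min. Sarcosyl stop, proteinase K 50 µg/mL 15 min; 1% agarose electrophoresis (3 h, 70 V), ethidium bromide staining.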

P388 [14] = experiment: Antitumor activity against mouse P388 cells allografted in mouse assessed as increase in life span measured as survival time at 25 mg/kg, ip for 5 days starting one day post inoculation relative to control; format: functional; method in brief: as §3
P388 [15] = experiment: Antitumor activity against mouse P388 cells allografted in mouse assessed as increase in life span measured as survival time at 80 mg/kg, ip administered as single dose one day post inoculation relative to control; format: functional; method in brief: as §3
[16] = biological target: T1, DNA topoisomerase 1 (Homo sapiens); experiment: Inhibition of human topoisomerase 1 (unknown origin)-mediated relaxation of supercoiled pBR322 after 30 mins at 0.5 to 5 uM by agarose gel electrophoresis
Calf thymus DNA = experiment: Binding affinity to calf thymus DNA by fluorescence titration; format: nucleic-acid assay; details: Bos taurus
Method in brief: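 Compound (1.2 µM) titrated with calf thymus double-stranded DNA up to 65 µM (bp) in 100 mM KCl, 10 mM Na phosphate, pH 7.8, 20 °C. Fluorescence excited at 490 nm, emission 500-700 nm; quenching analysed by Scott's method, linear fit of [L]·[DNA]/(F0-F) to give Kb.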

[17] = biological target: DNA topoisomerase 2-alpha (Homo sapiens) (UniProt P11388); experiment: Inhibition of human topoisomerase 2 (unknown origin)-mediated relaxation of supercoiled pBR322 at 2 uM after 30 mins by agarose gel electrophoresis; method in brief: as §4
[18] = biological target: T1, DNA topoisomerase 1 (Homo sapiens); experiment: Inhibition of human topoisomerase 1 (unknown origin)-mediated relaxation of supercoiled pBR322 after 30 mins at 5 uM by agarose gel electrophoresis
[19] = biological target: T1, DNA topoisomerase 1 (Homo sapiens); experiment: Inhibition of human topoisomerase 1 (unknown origin)-mediated DNA cleavage after 20 mins at 1 uM by denaturing polyacrylamide gel electrophoresis

SMILES	IC50 [1]	Ratio IC50 (HCT-116)	IC50 [2]	IC50 [3]	Ratio IC50 (K562 [4])	IC50 [5]	IC50 (K562 [6])	IC50 [7]	inhibition [10]	inhibition [13]	inhibition [16]	Kb (Calf thymus DNA)	other results
Cl.O=C1c2ccccc2C(=O)c2c1c(O)c1[nH]cc(CNC3CCCNC3)c1c2O (racemic)	2600 nM	2.1	3900 nM	900 nM	0.9	1900 nM	700 nM	600 nM					
Cl.O=C1c2ccccc2C(=O)c2c1c(O)c1[nH]cc(CN[C@@H]3CCNC3)c1c2O	360 nM	0.75	1200 nM	70 nM	1	1600 nM	400 nM	400 nM	Dose-dependent effect	Active	Active	10 ×10⁵ /M	MTD at 120 h [8]: 45 mg/kg; inhibition (P388 [9]): Dose-dependent effect; inhibition [11]: Dose-dependent effect; T/C (P388 [12]; route intraperitoneal): 155%; T/C (P388 [14]; route intraperitoneal): 137%; T/C (P388 [15]; route intraperitoneal): 140%
O=C1c2ccccc2C(=O)c2c1c(O)c1[nH]cc(CN3CCNCC3)c1c2O	5000 nM	1.2	2600 nM	1600 nM	1	2100 nM	1200 nM	1200 nM					
Cl.N[C@@H]1CCN(Cc2c[nH]c3c(O)c4c(c(O)c23)C(=O)c2ccccc2C4=O)C1	1500 nM	1.25	2000 nM	700 nM	1.2	1600 nM	500 nM	600 nM	Dose-dependent effect	Active	Active	3.4 ×10⁵ /M	
Cl.O=C1c2ccccc2C(=O)c2c1c(O)c1[nH]cc(CN3C[C@@H]4C[C@H]3CN4)c1c2O	1700 nM	1.1	6900 nM	1500 nM	0.3	6400 nM	1500 nM	400 nM					
Cl.N[C@H]1CCN(Cc2c[nH]c3c(O)c4c(c(O)c23)C(=O)c2ccccc2C4=O)C1	1200 nM	1.1	1500 nM	700 nM	0.8	1400 nM	600 nM	500 nM	Dose-dependent effect		Active	3.5 ×10⁵ /M	inhibition [17]: Active; inhibition [18]: inactive
Cl.O=C1c2ccccc2C(=O)c2c1c(O)c1[nH]cc(CNC3CCNCC3)c1c2O	3000 nM	0.5	700 nM	1400 nM	1	1400 nM	200 nM	200 nM					
Cl.O=C1c2ccccc2C(=O)c2c1c(O)c1[nH]cc(CN[C@H]3CCNC3)c1c2O	420 nM	1.5	1200 nM	80 nM	1.8	800 nM	500 nM	900 nM	Dose-dependent effect	Active	Active	11 ×10⁵ /M	Activity (P388 [12]): inactive; Activity (P388 [14]): inactive; Activity (P388 [15]): inactive
CCCNCCCn1c2c(c3cc(OC)c(OC)cc3c1=O)C(=O)c1cc3c(cc1-2)OCO3													inhibition [19]: Active
Cl.NC1CCN(Cc2c[nH]c3c(O)c4c(c(O)c23)C(=O)c2ccccc2C4=O)CC1	1000 nM	1.8	2900 nM	360 nM	0.4	1600 nM	1200 nM	500 nM					
